Assay results taken from ChEMBL document CHEMBL1131421, “Tetrahydro-isoquinoline-based factor Xa inhibitors” (J Med Chem, 1998).

Tests used:
Coagulation factor X = Coagulation factor X (Homo sapiens, UniProt P00742); assay: The inhibition constant against human Coagulation factor X
[1] = The Anti-coagulant activity was tested by measuring activated partial thromboplastin time (aPTT); format: functional
Procedure, shortened: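 Human citrated plasma (blood 9:1 with 0.11 mol/L sodium citrate, spun 3000 rpm 10 min, RT, used within 8 h) plus aPTT reagent and compound in DMSO (DMSO-only control), 3 min at 37 °C in a coagulometer; clotting time recorded at 1000, 200, 100, 10, 1 μM in plasma. ED200 (aPTT-doubling concentration) from nonlinear fit of y = a + b·x^c; quadruplicate determinations.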

Prothrombin [2] = molecular target: T1, Prothrombin (Homo sapiens, UniProt P00734); assay: The Anti-coagulant activity was tested by measuring thrombin clotting time (TT); format: functional
Procedure, shortened: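 Thrombin clotting time in human citrated plasma (blood 9:1 with 0.11 mol/L citrate, spun 3000 rpm 10 min, stored RT ≤8 h); plasma with compound in DMSO or DMSO control incubated 2 min at 37 °C in coagulometer. Clotting measured at 500, 100, 50, 5, 0.5 μM in plasma; doubling concentration (ED200) obtained by nonlinear regression of y = a + b·x^c.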

Prothrombin [3] = molecular target: T1, Prothrombin; assay: The inhibition constant against human thrombin
Trypsin = Trypsin (Homo sapiens, UniProt P07477+P07478+P35030); assay: The inhibition constant against human trypsin; format: protein assay
Plasminogen = Plasminogen (Homo sapiens, UniProt P00747); assay: The inhibition constant against human plasmin
Plasminogen, sequence (P00747 97-580 limits assumed): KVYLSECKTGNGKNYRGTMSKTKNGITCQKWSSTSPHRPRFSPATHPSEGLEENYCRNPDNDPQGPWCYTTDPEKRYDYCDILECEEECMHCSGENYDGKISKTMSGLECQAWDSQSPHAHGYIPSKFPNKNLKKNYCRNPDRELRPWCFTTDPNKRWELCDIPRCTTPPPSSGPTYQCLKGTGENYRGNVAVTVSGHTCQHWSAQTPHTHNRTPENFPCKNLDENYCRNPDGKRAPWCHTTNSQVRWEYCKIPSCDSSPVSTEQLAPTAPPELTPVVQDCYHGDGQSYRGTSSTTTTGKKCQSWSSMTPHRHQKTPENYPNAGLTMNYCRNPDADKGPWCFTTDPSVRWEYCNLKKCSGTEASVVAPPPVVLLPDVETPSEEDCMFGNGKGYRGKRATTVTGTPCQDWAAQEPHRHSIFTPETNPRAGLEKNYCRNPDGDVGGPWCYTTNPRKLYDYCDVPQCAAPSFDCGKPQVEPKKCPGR
Plasminogen, sequence (P00747 581-810 limits assumed): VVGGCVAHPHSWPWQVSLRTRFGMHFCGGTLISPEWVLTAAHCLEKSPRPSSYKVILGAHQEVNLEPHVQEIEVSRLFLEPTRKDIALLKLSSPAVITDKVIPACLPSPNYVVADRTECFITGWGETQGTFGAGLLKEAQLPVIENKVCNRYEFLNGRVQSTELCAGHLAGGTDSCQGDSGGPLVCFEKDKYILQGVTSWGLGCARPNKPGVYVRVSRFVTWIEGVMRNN

Coagulation factor X, sequence (P00742 41-179 limits assumed): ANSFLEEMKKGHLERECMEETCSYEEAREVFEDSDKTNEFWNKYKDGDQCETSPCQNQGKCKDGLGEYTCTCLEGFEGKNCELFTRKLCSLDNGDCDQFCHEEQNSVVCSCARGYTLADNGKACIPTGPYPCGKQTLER
Coagulation factor X, sequence (P00742 235-488 limits assumed): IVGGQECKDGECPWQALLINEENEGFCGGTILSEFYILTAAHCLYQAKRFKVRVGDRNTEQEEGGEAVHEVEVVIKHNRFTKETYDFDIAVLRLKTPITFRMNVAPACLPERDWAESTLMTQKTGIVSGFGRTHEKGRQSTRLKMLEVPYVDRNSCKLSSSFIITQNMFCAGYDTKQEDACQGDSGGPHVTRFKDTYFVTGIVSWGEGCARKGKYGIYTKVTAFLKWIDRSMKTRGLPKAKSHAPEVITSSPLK

Structure (SMILES)	Ki (Coagulation factor X)	ED200 (Prothrombin [2])	Ki (Prothrombin [3])	Ki (Trypsin)	Ki (Plasminogen)	ED200 [1]
COc1ccc(C(=N)N2CCC(Oc3ccc(C(Oc4ccc5c(c4)CN(C(=N)N)CC5)C(=O)O)cc3)CC2)cc1 (stereo not drawn)	0.026 µM	> 500 µM	> 100 µM	0.2 µM	–	7 µM
C=CCOC(=O)N1CCC(Oc2ccc(C(Oc3ccc4c(c3)CN(C(=N)N)CC4)C(=O)OCC)cc2)CC1 (stereo not drawn)	3 µM	> 500 µM	4 µM	–	14 µM	260 µM
C=CCN1CC[C@H](Oc2ccc(C(Oc3ccc4c(c3)CN(C(=N)N)CC4)C(=O)OCC)cc2)C1 (stereo partly drawn)	1 µM	240 µM	> 100 µM	10 µM	50 µM	27 µM
C=CCOC(=O)N1CC[C@H](Oc2ccc(C(Oc3ccc4c(c3)CN(C(=N)N)CC4)C(=O)OCC)cc2)C1 (stereo partly drawn)	0.2 µM	500 µM	> 100 µM	9 µM	10 µM	200 µM
CCOC(=O)C(Oc1ccc2c(c1)CN(C(=N)N)CC2)c1ccc(O[C@H]2CCNC2)cc1 (stereo partly drawn)	0.4 µM	140 µM	> 100 µM	6 µM	40 µM	26 µM
CC(=N)N1CC[C@H](Oc2ccc([C@H](Cc3ccc4ccc(C(=N)N)cc4c3)C(=O)O)cc2)C1.Cl [DX-9065A HYDROCHLORIDE HYDRATE]	–	–	–	2 µM	11 µM	–
CCOC(=O)C(Oc1ccc2c(c1)CN(C(=N)N)CC2)c1ccc(OC2CCN(C(=N)c3ccc(OC)cc3)CC2)cc1 (stereo not drawn)	0.021 µM	32 µM	5 µM	0.2 µM	–	6 µM
CCOC(=O)C(Oc1ccc2c(c1)CN(C(=N)N)CC2)c1ccc(OC2CCN(C(=N)N)CC2)cc1 (stereo not drawn)	0.028 µM	54 µM	8 µM	0.2 µM	25 µM	3 µM
CCOC(=O)C(Oc1ccc2c(c1)CN(C(=N)N)CC2)c1ccc(OC2CCN(C(C)=O)CC2)cc1 (stereo not drawn)	3 µM	200 µM	> 100 µM	10 µM	10 µM	100 µM
CCOC(=O)C(Oc1ccc2c(c1)CN(C(=N)N)CC2)c1ccc(OC2CCN(C(=N)CC)CC2)cc1 (stereo not drawn)	0.03 µM	70 µM	20 µM	0.08 µM	–	10 µM
CC(=N)N1CC[C@H](Oc2ccc(C(Oc3ccc4c(c3)CN(C(=N)N)CC4)C(=O)O)cc2)C1 (stereo partly drawn)	0.08 µM	> 500 µM	> 100 µM	10 µM	–	30 µM
CCOC(=O)C(Oc1ccc2c(c1)CN(C(=N)N)CC2)c1ccc(O[C@H]2CCN(C(C)=N)C2)cc1 (stereo partly drawn)	0.1 µM	100 µM	> 100 µM	2 µM	–	10 µM
CCOC(=O)C(Oc1ccc2c(c1)CN(C(=N)N)CC2)c1ccc(O[C@H]2CCN(C(=N)N)C2)cc1 (stereo partly drawn)	0.2 µM	300 µM	13 µM	2 µM	45 µM	10 µM
CCOC(=O)C(Oc1ccc2c(c1)CN(C(=N)N)CC2)c1ccc(OC2CCNCC2)cc1 (stereo not drawn)	2 µM	71 µM	16 µM	3 µM	25 µM	26 µM
CC1(C)CC(=O)C=C(N2CC[C@H](Oc3ccc(C(Oc4ccc5c(c4)CN(C(=N)N)CC5)C(=O)O)cc3)C2)C1 (stereo partly drawn)	0.2 µM	> 500 µM	> 100 µM	10 µM	50 µM	200 µM
CCOC(=O)C(Oc1ccc2c(c1)CN(C(=N)N)CC2)c1ccc(OC2CCN(C(C)=N)CC2)cc1 (stereo not drawn)	0.03 µM	53 µM	15 µM	0.4 µM	25 µM	3 µM
CCOC(=O)C(Oc1ccc2c(c1)CN(C(=N)N)CC2)c1ccc(O[C@H]2CCN(C3=CC(=O)CC(C)(C)C3)C2)cc1 (stereo partly drawn)	0.2 µM	90 µM	> 100 µM	10 µM	50 µM	24 µM

Continued, in another order:

Ki (Coagulation factor X)	ED200 (Prothrombin [2])	Ki (Prothrombin [3])	Ki (Trypsin)	Ki (Plasminogen)	Structure (SMILES)	ED200 [1]
0.4 µM	> 500 µM	> 100 µM	5 µM	–	CC(=O)N1CCC(Oc2ccc(C(Oc3ccc4c(c3)CN(C(=N)N)CC4)C(=O)O)cc2)CC1 (stereo not drawn)	150 µM
2 µM	500 µM	8 µM	3 µM	26 µM	CCOC(=O)C(Oc1ccc2c(c1)CN(C(=N)N)CC2)c1ccc(OC2CCOCC2)cc1 (stereo not drawn)	250 µM
0.055 µM	> 500 µM	> 100 µM	2 µM	52 µM	CC(=N)N1CCC(Oc2ccc(C(Oc3ccc4c(c3)CN(C(=N)N)CC4)C(=O)O)cc2)CC1 (stereo not drawn)	11 µM
0.044 µM	> 500 µM	> 100 µM	0.2 µM	44 µM	N=C(N)N1CCC(Oc2ccc(C(Oc3ccc4c(c3)CN(C(=N)N)CC4)C(=O)O)cc2)CC1 (stereo not drawn)	9 µM
1 µM	> 500 µM	> 100 µM	10 µM	10 µM	N=C(N)N1CCc2ccc(OC(C(=O)O)c3ccc(O[C@H]4CCNC4)cc3)cc2C1 (stereo partly drawn)	50 µM
2 µM	> 500 µM	> 100 µM	6 µM	25 µM	N=C(N)N1CCc2ccc(OC(C(=O)O)c3ccc(OC4CCNCC4)cc3)cc2C1 (stereo not drawn)	190 µM
3 µM	> 500 µM	> 100 µM	12 µM	25 µM	N=C(N)N1CCc2ccc(OC(C(=O)O)c3ccc(OC4CCOCC4)cc3)cc2C1 (stereo not drawn)	> 500 µM
0.2 µM	> 500 µM	> 100 µM	1 µM	–	N=C(N)N1CCc2ccc(OC(C(=O)O)c3ccc(O[C@H]4CCN(C(=N)N)C4)cc3)cc2C1 (stereo partly drawn)	40 µM
